Experimental data collected from several papers.
Each line is one published result; the experiments were not run side by side.

SMILES	cell line	assay	setting	IC50
N#Cc1ccc(-c2cc(COc3cc(=O)oc4ccccc34)on2)cc1	CAPAN-1	cell growth or viability, MTS	72 h	> 100 µM
Nc1ccccc1NC(=O)c1ccc(Cn2cnc3c(Nc4ccc(Cl)cc4)ncnc32)cc1	THP-1	cell growth or viability, MTT	72 h	0.48 µM
Cc1cc2c(C(=O)O)cccc2n1-c1nc2c(c(NCc3ccccc3)n1)CCCN2	SW-620	cell growth or viability	72 h	2.1 µM
O=P1(C2CCCCC2)CCCCC1	SW-620	cell growth or viability, MTT	72 h	16.1 µM
N#Cc1ccc(-c2cc(CNc3cccc4cccnc34)on2)cc1	CAPAN-1	cell growth or viability, MTS	72 h	13.1 µM
COc1nnc2ccc(N3CCC(c4ccc(OCCN5CCN(C)C(=O)[C@H]5C)cc4)CC3)nn12	MP46	cell growth or viability, ATP luminescence	72 h	0.0683 µM
O=P1(c2ccccc2)CCCCC1	SW-620	cell growth or viability, MTT	72 h	> 100 µM
Cc1[nH]c2ccccc2c1CCNCc1ccc(/C=C/C(=O)NO)cc1	MP46	cell growth or viability, ATP luminescence	72 h	0.0277 µM
Cc1cccc(C)c1NC(=O)CN1CCCC1=O	HepaRG	reactive oxygen species, inhibitor	16 h	5.93 µM
O=c1cc(OCc2cc(-c3ccc(C(F)(F)F)cc3)no2)c2ccccc2o1	CAPAN-1	cell growth or viability, MTS	72 h	> 100 µM
O=C(NO)c1ccc(Cn2cnc3c(Nc4cccc([N+](=O)[O-])c4)ncnc32)cc1	THP-1	cell growth or viability, MTT	72 h	0.53 µM
CCS(=O)(=O)Nc1ccc(Oc2ccc(F)cc2F)c(-c2cn(C)c(=O)c3[nH]ccc23)c1	MP46	cell growth or viability, ATP luminescence	72 h	0.0892 µM
COc1cc(C2C3=C(COC3=O)N(CCO)c3cc4c(cc32)CCC4)cc(OC)c1OC (centres unmarked)	SUM159	cell growth or viability, ATP luminescence	48 h	0.24 µM
Cc1cc2c(C(N)=O)cccc2n1-c1nc2c(c(NCc3ccccc3)n1)CCCN2	SW-620	cell growth or viability	72 h	0.6 µM
O=C(CSc1nc2ccccc2s1)N/N=C/c1ccc(OCC(=O)Nc2cccc(Br)c2)cc1	CAPAN-1	cell growth or viability, MTS	72 h	> 100 µM
COc1ccc(N(C)c2nc(C)nc3ccccc23)cc1OCCCC(=O)NO	MP46	cell growth or viability, ATP luminescence	72 h	0.0948 µM

SMILES	cell line	assay	setting	IC50
FC(F)(F)c1cc(OCc2cc(-c3ccc(Cl)cc3Cl)no2)c2ccccc2n1	CAPAN-1	cell growth or viability, MTS	72 h	> 100 µM
O=C(CSc1nc2ccccc2s1)N/N=C/c1ccc(OCC(=O)Nc2ccc(Br)cc2)cc1	CAPAN-1	cell growth or viability, MTS	72 h	10.2 µM
c1ccc(Oc2ccc(Nc3c4c(nc5ccccc35)CCC4)cc2)cc1	THP-1	cell growth or viability	72 h	18.3 µM
c1ccc(-c2cc(CNc3cccc4cccnc34)on2)nc1	CAPAN-1	cell growth or viability, MTS	72 h	13.1 µM
CC1(COc2ccc(CC3SC(=O)NC3=O)cc2)CCCCC1 (centres unmarked)	HepaRG	reactive oxygen species, inhibitor	16 h	11.1 µM
O=C(CSc1nc2ccccc2s1)N/N=C/c1ccc(OCC(=O)Nc2cccc(Cl)c2)cc1	CAPAN-1	cell growth or viability, MTS	72 h	18.2 µM
N/C(=N\O)c1ccc(-c2cc(CNc3cccc4cccnc34)on2)cc1	CAPAN-1	cell growth or viability, MTS	72 h	4.7 µM
CCOc1ccc(Nc2c3c(nc4ccccc24)CCC3)cc1	THP-1	cell growth or viability	72 h	18.6 µM
CC(C)C[C@H](NC(=O)[C@H](Cc1ccccc1)NC(=O)c1cnccn1)B(O)O	MP46	cell growth or viability, ATP luminescence	72 h	0.00352 µM
CSC(=O)c1cccc2nnsc12	HepaRG	reactive oxygen species, inhibitor	16 h	10.7 µM
Nc1ccccc1NC(=O)c1ccc(Cn2cnc3c(Nc4ccc(Br)cc4F)ncnc32)cc1	THP-1	cell growth or viability, MTT	72 h	0.41 µM
c1ccc(-c2cc(CNc3cccc4cccnc34)on2)cc1	CAPAN-1	cell growth or viability, MTS	72 h	11.4 µM
COc1cc([C@@H]2c3cc4c(cc3[C@H](O)[C@H]3COC(=O)[C@H]23)OCO4)cc(OC)c1OC	MP46	cell growth or viability, ATP luminescence	72 h	0.00656 µM
O=C(NO)c1ccc(Cn2cnc3c(Nc4ccc(Br)cc4F)ncnc32)cc1	THP-1	cell growth or viability, MTT	72 h	0.93 µM
Nc1ccn([C@@H]2O[C@H](CO)[C@@H](O)C2(F)F)c(=O)n1	MP46	cell growth or viability, ATP luminescence	72 h	0.169 µM
FC(F)(F)c1ccc(-c2cc(COc3cc(C(F)(F)F)nc4ccccc34)on2)cc1	CAPAN-1	cell growth or viability, MTS	72 h	> 100 µM
